Published values pooled from the literature.
Protocols differ between the studies behind these lines.
Target: 3-phosphoinositide-dependent protein kinase 1 (PDPK1, Homo sapiens, UniProt O15530)
Sequence (O15530 1-556, as in one of the studies): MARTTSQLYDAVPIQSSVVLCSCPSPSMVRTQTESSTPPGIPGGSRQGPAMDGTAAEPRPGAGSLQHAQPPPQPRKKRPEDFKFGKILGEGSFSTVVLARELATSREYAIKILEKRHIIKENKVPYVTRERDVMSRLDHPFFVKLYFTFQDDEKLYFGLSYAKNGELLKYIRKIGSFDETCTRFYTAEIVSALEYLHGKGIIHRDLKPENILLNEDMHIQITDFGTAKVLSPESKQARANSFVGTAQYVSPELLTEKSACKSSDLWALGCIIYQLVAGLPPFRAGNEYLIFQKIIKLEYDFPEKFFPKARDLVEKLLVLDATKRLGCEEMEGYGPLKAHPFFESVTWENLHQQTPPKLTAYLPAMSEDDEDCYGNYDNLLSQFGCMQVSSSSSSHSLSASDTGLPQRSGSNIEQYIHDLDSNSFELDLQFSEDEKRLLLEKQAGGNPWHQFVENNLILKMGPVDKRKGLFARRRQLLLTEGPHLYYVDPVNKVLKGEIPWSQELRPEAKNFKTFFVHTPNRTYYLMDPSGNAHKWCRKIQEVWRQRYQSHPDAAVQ

CC(C)(O)[C@H]1CC[C@H](Nc2ccc3ncc(-c4cccc(C(F)(F)F)c4)n3n2)CC1 has a remaining activity of 105% (enzyme activity, inhibitor; 1 µM).
With COc1cc(Nc2cnc(C#N)c(O[C@H](C)CN(C)C)n2)ncc1-c1cnn(C)c1 the remaining activity was 76% (enzyme activity, inhibitor, radiometric; 10 µM).
CS(=O)(=O)CCNCc1ccc(-c2ccc3ncnc(Nc4ccc(OCc5cccc(F)c5)c(Cl)c4)c3c2)o1 has a remaining signal of 86.4% (cell-free assay; 0.5 µM).
Nc1nc(NC2CCCCC2)sc1C(=O)c1ccccc1 has a remaining activity of 106% (enzyme activity, inhibitor; 10 µM).
COc1ccc(COc2ccc(Cc3cnc(N)nc3N)cc2OC)cc1 gave a remaining signal of 89.4% (cell-free assay; 0.5 µM).
Oc1cccc(-c2nc(N3CCOCC3)c3oc4ncccc4c3n2)c1 has a remaining activity of 107% (enzyme activity, inhibitor; 10 µM).
With Cc1sc(C(=O)NC2COC2)cc1-n1cc(NC(=O)Nc2c(F)cccc2Cl)cn1 the remaining activity was 99.2% (enzyme activity, inhibitor; 10 µM).
For Cc1ccc(C(=O)Nc2ccc(CN3CCN(C)CC3)c(C(F)(F)F)c2)cc1C#Cc1cnc2cccnn12, the remaining activity was 94% (enzyme activity, inhibitor; 23.5 nM).
For N#CCCc1ccc2c(c1)-c1[nH]c3ccc([N+](=O)[O-])cc3c1CC(=O)N2, the remaining signal was 79.8% (cell-free assay; 0.5 µM).
CCCOc1ccc(OC)c(F)c1C(=O)c1ccc(C(=O)N[C@@H]2CNC[C@H]2NC(=O)c2ccc3[nH]ncc3c2)cc1 gave a remaining activity of 102% (enzyme activity, inhibitor; 10 µM).
With Cc1ccc(NC(=O)c2ccc(C)c(C(F)(F)F)c2)cc1C#Cc1nn(C2CCC(O)CC2)c2ncnc(N)c12 (stereo not shown) the remaining signal was 113% (cell-free assay; 10 µM).
For CNC(=O)c1ccc(Nc2ncc(C(F)(F)F)c(NCc3nccnc3N(C)S(C)(=O)=O)n2)cc1, the remaining binding was 81% (cell-free assay, competition with immobilised ligand; 0.1 µM).
Cc1ccc(C(=O)NCc2ccsc2)cc1C#Cc1cn(C(C)C)c2ncnc(N)c12 has an activity vs control of 98% (enzyme activity, inhibitor; 1 µM).
The remaining binding of CS(=O)(=O)N1CCCC(NC(=O)[C@H](CCC2CCCCC2)NC(=O)c2ccc(CNc3ncnc4c3nnn4-c3ccccc3)cc2)C1 (stereo partly shown) is reported as 99% (cell-free assay, competition with immobilised ligand; 0.1 µM).
CC(C)(C)c1nc2c(s1)c1nc(N)ncc1c1ccc(NS(=O)(=O)c3c(F)cccc3F)c(F)c12 gave a remaining activity of 82% (enzyme activity, inhibitor, radiometric; 1 µM).
For COCCOc1nc(-c2ccc(Cl)nc2)nc2c1CN(C(=O)c1ncn3ccccc13)CC2, the remaining binding was 90% (cell-free assay, competition with immobilised ligand; 0.1 µM).
The remaining signal of CC(C)(C)c1nc2c3cc[nH]c(=O)c3c3cc(F)ccc3c2[nH]1 is reported as 27% (cell-free assay; 0.5 µM).
With O=C1NC(c2ccccn2)Sc2ccccc21 (stereo not shown) the remaining binding was 97% (cell-free assay, competition with immobilised ligand; 1 µM).
For O=Nc1c(-c2c(O)[nH]c3ccccc23)[nH]c2ccccc12, the remaining signal was 93% (cell-free assay; 0.5 µM).
For CNC(=O)Nc1ccc2c(c1)[C@@]1(CC2)OC(=O)N(CC(=O)N(Cc2ccc(F)cc2)[C@@H](C)C(F)(F)F)C1=O, the remaining binding was 85% (cell-free assay, competition with immobilised ligand; 1 µM).
For Cc1cc(NC(=O)c2cccc3cc(-c4cccc5[nH]nc(N)c45)ccc23)ccc1F, the activity vs control was 101% (enzyme activity, inhibitor; 0.1 µM).
The remaining binding of Cc1c(NC(=O)c2cc(C(N)=O)nc3cc(F)ccc23)c(C(F)(F)F)nn1Cc1ccc(C(C)(C)C)cc1 is reported as 94% (cell-free assay, competition with immobilised ligand; 1 µM).
Nc1ncnc2occ(-c3ccc(NC(=O)Nc4cc(C(F)(F)F)ccc4F)cc3)c12 gave a remaining signal of 4.3% (cell-free assay, inhibitor; 20 µM).
The remaining binding of CC(=O)C1=C(C)N(c2cccc(C(F)(F)F)c2)C(=O)N[C@@H]1c1ccc(C#N)nc1 is reported as 93.4% (cell-free assay, competition with immobilised ligand; 1 µM).
With COc1cc(/C=C/C(=O)CC(=O)/C=C/c2ccc(O)c(OC)c2)ccc1O the activity vs control was 90% (enzyme activity, inhibitor; 1 µM).
